Assay outcomes (PubChem)
Rows were chosen to be rich in hits. Some 5% of all compounds tested hit in one or more screens of this group.
Beta cell apopt = beta cell apoptosis inhibition; INS-1E cytokine-induced death, ATP luminescence, 48 h; percent of positive-control rescue, neutral wells zero; protection from apoptosis, % (test concentration not listed); 0.8% of 300,000 active; AID 435005;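 active means Every replicate reaches about 75%, or at least half do and their mean reaches it too, limit read from the data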;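 further: 0% = cytokine-treated negative control wells and 100% = positive control rescue; higher means more ATP so stronger rescue from cytokine killing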
Mdm2 MdmX PPI = human Mdm2/MdmX binding inhibition. O15151+Q00987. SaOS-2 split-luciferase Mdm2/MdmX complementation, luminescence. inhibition, % at 8 µM. 3% of 330,000 active. AID 485346;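 active means inhibition of at least 50% at 8 µM in the primary screen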
UPR XBP1 act = adaptive UPR (XBP1) activation. CHO-XBP1 luciferase reporter, IRE1-XBP1 UPR activation, luminescence; percent of tunicamycin response, DMSO as zero. activation, % at 20 µM. 0.33% of 330,000 active;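 active means versus positive control, 20 µM dose yields 30% or more activation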;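 further: 100% = tunicamycin at 10 µg/mL and 0% = DMSO only wells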
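Material: CHO cell line with stable XBP1 luciferase reporter; buffer or medium: F12 medium containing 10% fetal bovine serum; compound: single point, 20 µM final compound, 1% DMSO; incubation: 6 h treatment, 37 °C; measured by: glow luminescence from Steady-Glo reagent; evaluation: activation, % of tunicamycin; control set: tunicamycin high, DMSO low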
CSC inhib = cancer stem cell inhibition; AID 2717; inhibition, % at 7.5 µM; cancer stem cell-like cells viability, luminescence; 1.1% of 300,000 active; in the data active means inhibition above about 75%; tested in HMLE shEcad cells
CHOP UPR activ = activators of apoptotic arm of unfolded protein response (CHOP) | CHO-CHOP luciferase reporter, UPR activation, luminescence; percent of tunicamycin response over DMSO baseline | activation, % at 10 µM | 0.34% of 330,000 active | AID 449763;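 active means at 10 µM dose, activation of 40% or more, normalized to positive control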;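 further: 100% = tunicamycin at 10 µg/mL and 0% = DMSO alone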
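Assay system: CHO-CHOP cells, stable luciferase reporter of PERK-eIF2a-CHOP signalling / Buffer or medium: F12 plus 10% serum / Compound dosing: one dose, 10 µM in 0.5% DMSO / Times: 6 h compound treatment, 37 °C / Technique: luciferase luminescence / Read-out: % reporter activation, DMSO baseline versus tunicamycin full activation / Benchmarks: tunicamycin and DMSO controls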
T cruzi repl = blocks replication of Trypanosoma cruzi | inhibition, % (test concentration not listed) | T. cruzi beta-gal in NIH3T3, luminescence, 90 h | AID 1885 | 1.4% of 300,000 active;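 active means mean inhibition across valid replicates above about 55%, limit read from the data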;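 further: signal also drops with host cell toxicity which is not excluded here; 0% = plate median of DMSO wells and 100% = zero luminescence signal; higher percent means less beta-gal luminescence so fewer parasites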
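Assay system: NIH/3T3 host cells with β-galactosidase reporter T. cruzi; input: 5,000 host fibroblasts per well; compound: single 50 nL compound addition per well in DMSO; timing: ≥90 h infection period, 3 h prior cell attachment; measured by: GalScreen β-gal luminescence, detergent lysis, 60 min; evaluation: percent inhibition of parasite-derived β-gal signal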
Mdm2 MdmX conf = human Mdm2/MdmX binding inhibition, confirmed. shares compounds with Mdm2 MdmX PPI. luminescent assay. inhibition, % at 8 µM. 55% of 10,000 active. AID 489028; in the data active means inhibition above about 40%
FLuc counter = full-length luciferase inhibition in Mdm2/MdmX counter-screen; shares compounds with Mdm2 MdmX PPI; 77% of 6,200 active; SaOS-2 full-length luciferase counterscreen, luminescence; inhibition, % at 8 µM;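 active means mean inhibition at 8 µM reaching about 37%, which flags the compound as non-specific, limit read from the data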;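 further: p53-null SaOS-2 cells with luciferase driven by a doxycycline-inducible promoter; compound on cells about two nights before reading with doxycycline added after day one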
* = called active by the depositor; ? = inconclusive; nt = no result given.

SMILES	Beta cell apopt	Mdm2 MdmX PPI	UPR XBP1 act	CSC inhib	CHOP UPR activ	T cruzi repl	Mdm2 MdmX conf	FLuc counter
O=c1c(C(c2nnnn2C2CCCCC2)N2CCCCC2)coc2ccc(Cl)cc12 (stereo not drawn)	3.3	52.7*	3.6	30.0	16.4	-10.3	-1.6	nt
Cc1ccc(NC(=S)N/N=C2\CC(C)(C)Oc3ccc(O)cc32)cc1	1.9	28.0	-0.7	46.3	-1.3	-8.2	nt	nt
Cc1cccc2sc(N(CCCN(C)C)C(=O)c3cc4ccccc4oc3=O)nc12	-3.5	-5.1	2.3	-28.4	1.1	46.1	nt	nt
O=C1N=C2SCCN2/C1=C\c1ccc(Cl)cc1	-5.5	52.0*	-1.3	-6.0	0.3	-20.1	4.5	nt
c1ccc2cc(CCO[C@H]3CCCCO3)ncc2c1	-0.3	1.7	-5.9	-4.1	-2.9	nt	nt	nt
O=C(CSC1CCCCC1)N1CCN(c2ccccc2)CC1	1.5	-9.3	-2.6	-10.9	3.5	-7.7	nt	nt
Cc1ccc(-c2csc(NC(=S)NC(=O)/C=C/c3ccco3)n2)cc1	5.1	59.2*	11.9	71.2	-1.3	-44.8	51.4*	59.3*
CSc1cccc(NC(=O)C(=O)NCc2ccccc2)c1	-3.8	26.0	2.7	-13.9	5.3	-7.8	nt	nt
O=C(COC(=O)Cc1cccc(C(F)(F)F)c1)NC1CCS(=O)(=O)C1 (stereo not drawn)	-1.4	5.1	-0.4	nt	0.0	0.6	nt	nt
CN(C)CC1CCCCC1OC(=O)c1ccc(Cl)cc1 (stereo not drawn)	-15.9	8.7	-0.1	nt	1.2	-8.0	nt	nt
CC(Oc1c(Cl)cccc1Cl)C1=NCCN1 (stereo not drawn)	1.6	1.2	-3.9	-10.2	3.7	-0.2	nt	nt
CCn1cc(-c2csc(N)n2)c(C)n1	-16.3	-23.2	0.0	-12.2	-0.1	-6.9	nt	nt
OC(CNCc1ccco1)Cn1c2ccc(Br)cc2c2cc(Br)ccc21 (stereo not drawn)	2.8	74.8*	23.6	106.0*	18.3	42.0	30.9	69.8*
COC(=O)c1cc(=O)n(Cc2ccc3c(c2)OCO3)c(=Nc2ccc(F)cc2)s1	1.0	56.7*	-2.3	43.0	14.8	-9.3	31.2	nt
Cc1c(C(=O)N/N=C/c2c(O)ccc3ccccc23)nnn1-c1nonc1N	85.7*	67.2*	-0.8	nt	-1.4	27.2	81.2*	52.2*
CC(=O)Nc1ccc(-c2csc(NC(=O)c3ccc(C)o3)n2)cc1	-1.4	6.1	7.0	-3.7	-1.2	3.9	nt	nt
CCOC(=O)C1=C(COC(=O)CCOc2ccccc2)NC(=O)NC1C (stereo not drawn)	-0.1	20.3	-0.9	-6.0	-0.1	nt	nt	nt
COc1ccc(CC(=O)Nc2ccc(-c3noc(-c4cccc(OC)c4)n3)cc2)cc1	7.3	38.9	-1.0	-4.9	-1.5	-17.2	nt	nt
O=[N+]([O-])c1c(Nc2ccccc2O)cc(Cl)c2nonc12	-12.8	94.8*	-10.6	-7.6	-8.5	58.7*	99.8*	53.9*
CCOC(=O)c1c(NC(=O)CSc2nc3ccc(C)cc3[nH]2)sc2c1CC(C)(C)NC2(C)C	-4.7	75.5*	5.2	77.8*	1.4	60.5*	47.5*	68.7*
CCc1ccc2[nH]c(=O)c(CN(CCN(C)C)C(=O)Nc3ccccc3OC)cc2c1	-5.9	26.1	-2.5	4.8	0.8	21.1	nt	nt
COc1cc(OC)cc(C(=O)NNC(=O)c2ccc3ccccc3n2)c1	nt	54.7*	3.0	nt	1.9	nt	68.5*	46.4*
CCCC(=O)NC(c1ccc(OC)cc1)c1c(O)ccc2ccccc12 (stereo not drawn)	0.6	50.1*	-5.5	49.7	0.4	0.5	38.9	60.8*
CCN(CC)CCNc1ncnc2c1sc1nc(N3CCOCC3)c3c(c12)CCCC3	11.6	70.6*	7.9	-0.2	1.0	25.6	36.4	64.8*
CC1CCCCN1S(=O)(=O)c1cccc2cccnc12 (stereo not drawn)	nt	11.6	-3.1	-9.1	-0.7	1.5	nt	nt
SMILES	Beta cell apopt	Mdm2 MdmX PPI	UPR XBP1 act	CSC inhib	CHOP UPR activ	T cruzi repl	Mdm2 MdmX conf	FLuc counter
O=C(Nc1nc(-c2cccc3ccccc23)cs1)c1ccc2c(c1)S(=O)(=O)c1ccccc1C2=O	28.4	95.4*	25.4	?	33.8	-9.0	17.6	nt
C=CCCC(=O)Nc1nc(C)c(-c2csc(Nc3ccc(Cl)cc3Cl)n2)s1	-4.1	53.8*	1.2	38.4	3.4	50.1	-17.1	nt
C/C(=N\NC(=O)c1cc(-c2ccccc2C)nc2ccccc12)c1cccnc1	35.8	12.8	-6.0	0.4	-2.0	18.3	nt	nt
O=C(Nc1nc(-c2ccccn2)cs1)c1ccc(-c2ccccc2F)o1	33.8	57.3*	4.2	nt	1.1	nt	50.5*	62.8*
Cc1cnc(NC(=O)C2CC(=O)N(c3cccc(Cl)c3)C2)s1 (stereo not drawn)	13.1	93.3*	-9.8	44.9	-4.2	20.1	89.0*	82.4*
Cc1cc(OCC(=O)NCCCN(C)C)cc(C)c1Br	-10.2	17.7	-3.7	9.8	-2.6	20.1	nt	nt
CN(C)c1ccc(C(=O)Nc2nc3c(s2)CCCC3)cc1	6.8	15.7	-6.8	3.1	-6.4	47.8	nt	nt
Cc1ccc(/C=C2\SC(=S)N(CCC(=O)N3CCOCC3)C2=O)cc1	-51.4	56.8*	-3.3	22.4	1.5	-27.5	29.9	nt
Cc1ccc(C(=O)NNC(=O)c2cc(C)nc3ccccc23)cc1	-3.4	8.9	-1.8	nt	1.5	nt	nt	nt
Cc1sc(NC(=O)c2ccco2)c(C(c2cccnc2)N2CCC(C)CC2)c1C (stereo not drawn)	-0.9	74.5*	1.9	-3.9	0.3	72.4*	76.5*	76.8*
COc1ccc2[nH]c3c(N4CCc5ccccc5C4)ncnc3c2c1	2.2	75.9*	12.5	60.7	14.0	6.8	50.0*	62.9*
